Test results as given in ChEMBL document CHEMBL3632558, “Synthesis, antimycobacterial and antibacterial activity of l-[(1R,2S)-2-fluorocyclopropyl]naphthyridone derivatives containing an oxime-functionalized pyrrolidine moiety” (2015).
Values after ≈ are worked out from the molar mass of the structure shown.

How the values were obtained:
Type in all cases: functional
Klebsiella pneumoniae [1] = experiment: Antibacterial activity against ESBL-positive Klebsiella pneumoniae 14-19 after 18 to 24 hrs
Procedure, shortened: (§1)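 MIC by standard NCCLS reference procedure (M100-S11); lowest concentration of compound inhibiting visible bacterial growth after incubation at 35 °C for 18–24 h, read as complete inhibition of growth. Ciprofloxacin, levofloxacin and moxifloxacin run alongside as reference agents.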

Staphylococcus aureus [2] = experiment: Antibacterial activity against Staphylococcus aureus CMCC 26003 after 18 to 24 hrs; procedure, shortened: as §1
[3] = test system: Staphylococcus epidermidis; experiment: Antibacterial activity against methicillin-resistant Staphylococcus epidermidis 14-39 after 18 to 24 hrs
Pseudomonas aeruginosa [4] = experiment: Antibacterial activity against Pseudomonas aeruginosa 14-16 after 18 to 24 hrs; procedure, shortened: as §1
Staphylococcus aureus [5] = experiment: Antibacterial activity against methicillin-sensitive Staphylococcus aureus 14-1 after 18 to 24 hrs; procedure, shortened: as §1
Escherichia coli [6] = experiment: Antibacterial activity against Escherichia coli ATCC 25922 after 18 to 24 hrs; procedure, shortened: as §1
[7] = test system: Staphylococcus epidermidis; experiment: Antibacterial activity against methicillin-sensitive Staphylococcus epidermidis 14-2 after 18 to 24 hrs; procedure, shortened: as §1
Escherichia coli [8] = experiment: Antibacterial activity against Escherichia coli 14-1 after 18 to 24 hrs; procedure, shortened: as §1
Enterococcus faecium [9] = experiment: Antibacterial activity against Enterococcus faecium 14-5 after 18 to 24 hrs; procedure, shortened: as §1
Pseudomonas aeruginosa [10] = experiment: Antibacterial activity against Pseudomonas aeruginosa 14-9 after 18 to 24 hrs; procedure, shortened: as §1
[11] = test system: Mycobacterium tuberculosis; experiment: Antimycobacterial activity against Mycobacterium tuberculosis H37Rv ATCC 27294 by alamar blue assay
Procedure, shortened: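 Microplate Alamar Blue Assay; MIC is the lowest concentration giving ≥90% reduction in fluorescence relative to the mean of replicate bacterium-only controls. MDR strain 6133 is resistant to isoniazid and rifampicin.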

Enterococcus faecalis [12] = experiment: Antibacterial activity against Enterococcus faecalis 14-2 after 18 to 24 hrs; procedure, shortened: as §1
Enterococcus faecium [13] = experiment: Antibacterial activity against Enterococcus faecium 14-1 after 18 to 24 hrs; procedure, shortened: as §1
Enterococcus faecium [14] = experiment: Antibacterial activity against Enterococcus faecium 14-2 after 18 to 24 hrs; procedure, shortened: as §1
Escherichia coli [15] = experiment: Antibacterial activity against ESBL-positive Escherichia coli 14-2 after 18 to 24 hrs; procedure, shortened: as §1
Klebsiella pneumoniae [16] = experiment: Antibacterial activity against ESBL-positive Klebsiella pneumoniae 14-17 after 18 to 24 hrs; procedure, shortened: as §1
Staphylococcus aureus [17] = experiment: Antibacterial activity against methicillin-resistant Staphylococcus aureus 14-5 after 18 to 24 hrs
Enterococcus faecalis [18] = experiment: Antibacterial activity against Enterococcus faecalis 14-1 after 18 to 24 hrs; procedure, shortened: as §1
Staphylococcus aureus [19] = experiment: Antibacterial activity against methicillin-sensitive Staphylococcus aureus 14-4 after 18 to 24 hrs; procedure, shortened: as §1
[20] = test system: Staphylococcus epidermidis; experiment: Antibacterial activity against methicillin-resistant Staphylococcus epidermidis 14-37 after 18 to 24 hrs
Klebsiella pneumoniae [21] = experiment: Antibacterial activity against ESBL-positive Klebsiella pneumoniae 14-18 after 18 to 24 hrs; procedure, shortened: as §1
Pseudomonas aeruginosa [22] = experiment: Antibacterial activity against Pseudomonas aeruginosa 14-14 after 18 to 24 hrs; procedure, shortened: as §1
Pseudomonas aeruginosa [23] = experiment: Antibacterial activity against Pseudomonas aeruginosa 14-19 after 18 to 24 hrs; procedure, shortened: as §1
Klebsiella pneumoniae [24] = experiment: Antibacterial activity against Klebsiella pneumoniae 14-1 after 18 to 24 hrs; procedure, shortened: as §1
[25] = test system: Staphylococcus epidermidis; experiment: Antibacterial activity against methicillin-resistant Staphylococcus epidermidis 14-21 after 18 to 24 hrs
Klebsiella pneumoniae [26] = experiment: Antibacterial activity against Klebsiella pneumoniae 14-2 after 18 to 24 hrs; procedure, shortened: as §1
Klebsiella pneumoniae [27] = experiment: Antibacterial activity against Klebsiella pneumoniae 14-3 after 18 to 24 hrs; procedure, shortened: as §1
Pseudomonas aeruginosa [28] = experiment: Antibacterial activity against Pseudomonas aeruginosa ATCC 27853 after 18 to 24 hrs; procedure, shortened: as §1
Enterococcus faecium [29] = experiment: Antibacterial activity against Enterococcus faecium 14-6 after 18 to 24 hrs; procedure, shortened: as §1
Staphylococcus aureus [30] = experiment: Antibacterial activity against methicillin-resistant Staphylococcus aureus 14-4 after 18 to 24 hrs
Escherichia coli [31] = experiment: Antibacterial activity against Escherichia coli 14-2 after 18 to 24 hrs; procedure, shortened: as §1
Pseudomonas aeruginosa [32] = experiment: Antibacterial activity against Pseudomonas aeruginosa 14-15 after 18 to 24 hrs; procedure, shortened: as §1
[33] = test system: Staphylococcus epidermidis; experiment: Antibacterial activity against methicillin-resistant Staphylococcus epidermidis 14-22 after 18 to 24 hrs
Streptococcus pneumoniae = experiment: Antibacterial activity against Streptococcus pneumoniae ATCC 19615 after 18 to 24 hrs; procedure, shortened: as §1
Klebsiella pneumoniae [34] = experiment: Antibacterial activity against Klebsiella pneumoniae 14-4 after 18 to 24 hrs; procedure, shortened: as §1
Staphylococcus aureus [35] = experiment: Antibacterial activity against methicillin-sensitive Staphylococcus aureus 14-2 after 18 to 24 hrs; procedure, shortened: as §1
Staphylococcus aureus [36] = experiment: Antibacterial activity against methicillin-sensitive Staphylococcus aureus 14-3 after 18 to 24 hrs; procedure, shortened: as §1
Escherichia coli [37] = experiment: Antibacterial activity against ESBL-positive Escherichia coli 14-1 after 18 to 24 hrs; procedure, shortened: as §1

SMILES | MIC (Klebsiella pneumoniae [1]) [µg/mL] | MIC (Staphylococcus aureus [2]) [µg/mL] | MIC [3] [µg/mL] | MIC (Pseudomonas aeruginosa [4]) [µg/mL] | MIC (Staphylococcus aureus [5]) [µg/mL] | MIC (Escherichia coli [6]) [µg/mL] | MIC [7] [µg/mL] | MIC (Escherichia coli [8]) [µg/mL] | MIC (Enterococcus faecium [9]) [µg/mL] | MIC (Pseudomonas aeruginosa [10]) [µg/mL] | MIC90 [11] [µg/mL] | MIC (Enterococcus faecalis [12]) [µg/mL] | MIC (Enterococcus faecium [13]) [µg/mL] | MIC (Enterococcus faecium [14]) [µg/mL] | MIC (Escherichia coli [15]) [µg/mL] | MIC (Klebsiella pneumoniae [16]) [µg/mL] | MIC (Staphylococcus aureus [17]) [µg/mL] | MIC (Enterococcus faecalis [18]) [µg/mL] | MIC (Staphylococcus aureus [19]) [µg/mL] | MIC [20] [µg/mL] | other results
COc1cccc(CO/N=C2\CN(c3nc4c(cc3F)c(=O)c(C(=O)O)cn4[C@@H]3C[C@@H]3F)CC2CN)c1OC (stereo partly specified) | 128 (≈ 235 µM) | < 0.008 | 16 (≈ 29.4 µM) | 16 (≈ 29.4 µM) | 4 (≈ 7.36 µM) | 0.03 (≈ 0.0552 µM) | 32 (≈ 58.9 µM) | 2 (≈ 3.68 µM) | 4 (≈ 7.36 µM) | 8 (≈ 14.7 µM) | 0.376 (≈ 0.692 µM) | 0.015 (≈ 0.0276 µM) | 1 (≈ 1.84 µM) | 1 (≈ 1.84 µM) | 128 (≈ 235 µM) | 128 (≈ 235 µM) | 2 (≈ 3.68 µM) | 64 (≈ 118 µM) | 0.015 (≈ 0.0276 µM) | 16 (≈ 29.4 µM) | MIC (Klebsiella pneumoniae [21]): 16 µg/mL (≈ 29.4 µM); MIC (Pseudomonas aeruginosa [22]): 16 µg/mL (≈ 29.4 µM); MIC (Pseudomonas aeruginosa [23]): 16 µg/mL (≈ 29.4 µM); MIC (Klebsiella pneumoniae [24]): 128 µg/mL (≈ 235 µM); MIC [25]: 2 µg/mL (≈ 3.68 µM); MIC (Klebsiella pneumoniae [26]): 128 µg/mL (≈ 235 µM); MIC (Klebsiella pneumoniae [27]): 64 µg/mL (≈ 118 µM); MIC (Pseudomonas aeruginosa [28]): 2 µg/mL (≈ 3.68 µM); MIC (Enterococcus faecium [29]): 16 µg/mL (≈ 29.4 µM); MIC (Staphylococcus aureus [30]): 16 µg/mL (≈ 29.4 µM); MIC (Escherichia coli [31]): 128 µg/mL (≈ 235 µM); MIC (Pseudomonas aeruginosa [32]): 16 µg/mL (≈ 29.4 µM); MIC [33]: 1 µg/mL (≈ 1.84 µM); MIC (Streptococcus pneumoniae): 0.03 µg/mL (≈ 0.0552 µM); MIC (Klebsiella pneumoniae [34]): 128 µg/mL (≈ 235 µM); MIC (Staphylococcus aureus [35]): < 0.008 µg/mL; MIC (Staphylococcus aureus [36]): < 0.008 µg/mL; MIC (Escherichia coli [37]): 32 µg/mL (≈ 58.9 µM)
COc1cc(CO/N=C2\CN(c3nc4c(cc3F)c(=O)c(C(=O)O)cn4[C@@H]3C[C@@H]3F)CC2CN)cc(OC)c1 (stereo partly specified) | 128 (≈ 235 µM) | < 0.008 | 16 (≈ 29.4 µM) | 32 (≈ 58.9 µM) | 4 (≈ 7.36 µM) | 2 (≈ 3.68 µM) | 16 (≈ 29.4 µM) | > 128 | 8 (≈ 14.7 µM) | 32 (≈ 58.9 µM) | 0.375 (≈ 0.69 µM) | 1 (≈ 1.84 µM) | 2 (≈ 3.68 µM) | 4 (≈ 7.36 µM) | > 128 | 16 (≈ 29.4 µM) | 8 (≈ 14.7 µM) | 16 (≈ 29.4 µM) | 0.015 (≈ 0.0276 µM) | 16 (≈ 29.4 µM) | MIC (Klebsiella pneumoniae [21]): 16 µg/mL (≈ 29.4 µM); MIC (Pseudomonas aeruginosa [22]): 32 µg/mL (≈ 58.9 µM); MIC (Pseudomonas aeruginosa [23]): 16 µg/mL (≈ 29.4 µM); MIC (Klebsiella pneumoniae [24]): 128 µg/mL (≈ 235 µM); MIC [25]: 4 µg/mL (≈ 7.36 µM); MIC (Klebsiella pneumoniae [26]): > 128 µg/mL; MIC (Klebsiella pneumoniae [27]): 64 µg/mL (≈ 118 µM); MIC (Pseudomonas aeruginosa [28]): 8 µg/mL (≈ 14.7 µM); MIC (Enterococcus faecium [29]): 16 µg/mL (≈ 29.4 µM); MIC (Staphylococcus aureus [30]): 16 µg/mL (≈ 29.4 µM); MIC (Escherichia coli [31]): > 128 µg/mL; MIC (Pseudomonas aeruginosa [32]): 32 µg/mL (≈ 58.9 µM); MIC [33]: 4 µg/mL (≈ 7.36 µM); MIC (Streptococcus pneumoniae): 0.06 µg/mL (≈ 0.11 µM); MIC (Klebsiella pneumoniae [34]): > 128 µg/mL; MIC (Staphylococcus aureus [35]): < 0.008 µg/mL; MIC (Staphylococcus aureus [36]): 0.015 µg/mL (≈ 0.0276 µM); MIC (Escherichia coli [37]): 4 µg/mL (≈ 7.36 µM)
